Converted amounts (≈) assume the structure as drawn.
Columns and labels:
Type in all cases: functional
[1] = test system: Staphylococcus epidermidis; assay: Antibacterial activity tested against Staphylococcus epidermidis HCF Berset C
Procedure, shortened: (§1)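 MICs (µg/mL) determined by conventional agar dilution against a panel of eight Gram-negative and five Gram-positive reference strains.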

Klebsiella pneumoniae = assay: Antibacterial activity tested against Klebsiella pneumoniae (Klebsiella pneumoniae) ATCC 10031; procedure, shortened: as §1
[2] = test system: Staphylococcus epidermidis; assay: Antibacterial activity tested against Staphylococcus epidermidis CPHL A2; procedure, shortened: as §1
Pseudomonas aeruginosa = assay: Antibacterial activity tested against P. ae (Pseudomonas aeruginosa) ATCC 9027; procedure, shortened: as §1
Shigella = assay: Antibacterial activity tested against Shigella enteritidis; procedure, shortened: as §1
Staphylococcus aureus [3] = assay: Antibacterial activity against Staphylococcus aureus ATCC 6538; procedure, shortened: as §1
Enterococcus faecalis = assay: Antibacterial activity tested against Streptococcus faecalis LEP Br; procedure, shortened: as §1
Escherichia coli [4] = assay: Antibacterial activity tested against Escherichia coli ISF 432; procedure, shortened: as §1
Staphylococcus aureus [5] = assay: Antibacterial activity against Staphylococcus aureus MPR 5; procedure, shortened: as §1
Providencia stuartii = assay: Antibacterial activity tested against Providencia stuartii CNUR 5; procedure, shortened: as §1
Bacteria = assay: Geometric mean of antibacterial activity (Gram +ve bacteria) of the compound
Procedure, shortened: (§2)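 Geometric means calculated from agar-dilution MICs (µg/mL), taken separately across the five Gram-positive and the eight Gram-negative panel strains.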

Escherichia coli [6] = assay: Antibacterial activity tested against Escherichia coli ATCC 8739; procedure, shortened: as §1
Enterobacter cloacae = assay: Antibacterial activity tested against Enterobacter cloacae OMNFI 174
[7] = Geometric mean of antibacterial activity (Gram -ve bacteria) of the compound; procedure, shortened: as §2
Proteus vulgaris = assay: Antibacterial activity tested against Proteus vulgaris CNUR 5; procedure, shortened: as §1

| SMILES | MIC [1] [µg/mL] | MIC (Klebsiella pneumoniae) [µg/mL] | MIC [2] [µg/mL] | MIC (Shigella) [µg/mL] | MIC (Staphylococcus aureus [3]) [µg/mL] | MIC (Enterococcus faecalis) [µg/mL] | MIC (Escherichia coli [4]) [µg/mL] | MIC (Staphylococcus aureus [5]) [µg/mL] | MIC (Providencia stuartii) [µg/mL] | MIC (Escherichia coli [6]) [µg/mL] | MIC (Enterobacter cloacae) [µg/mL] | MIC (Proteus vulgaris) [µg/mL] | MIC (Pseudomonas aeruginosa) [µg/mL] | Geometric mean (Bacteria) | Geometric mean [7] |
| --- | --- | --- | --- | --- | --- | --- | --- | --- | --- | --- | --- | --- | --- | --- | --- |
| CC1CN(c2cc3c(cc2N)c(=O)c(C(=O)O)cn3C2CC2)CCS1 (stereo not given) | 2 (≈ 5.56 µM) | 0.03 (≈ 0.0835 µM) | 1 (≈ 2.78 µM) | 0.5 (≈ 1.39 µM) | 0.5 (≈ 1.39 µM) | 8 (≈ 22.3 µM) | 0.03 (≈ 0.0835 µM) | 0.5 (≈ 1.39 µM) | 1 (≈ 2.78 µM) | 0.03 (≈ 0.0835 µM) | 0.5 (≈ 1.39 µM) | 128 (≈ 356 µM) | 2 (≈ 5.56 µM) | 1.32 | 0.451 |
| Nc1cc2c(=O)c(C(=O)O)cn(C3CC3)c2cc1N1CCCC1 | 128 (≈ 408 µM) | 0.25 (≈ 0.798 µM) | 128 (≈ 408 µM) | 16 (≈ 51.1 µM) | 128 (≈ 408 µM) | 128 (≈ 408 µM) | 0.25 (≈ 0.798 µM) | 128 (≈ 408 µM) | 128 (≈ 408 µM) | 0.25 (≈ 0.798 µM) | 8 (≈ 25.5 µM) | 128 (≈ 408 µM) | 128 (≈ 408 µM) | 128 | 6.73 |
| CN1CCN(c2cc3c(cc2N)c(=O)c(C(=O)O)cn3-c2ccc(F)cc2)CC1 | 8 (≈ 20.2 µM) | 0.125 (≈ 0.315 µM) | 8 (≈ 20.2 µM) | 4 (≈ 10.1 µM) | 8 (≈ 20.2 µM) | 64 (≈ 161 µM) | 0.125 (≈ 0.315 µM) | 4 (≈ 10.1 µM) | 4 (≈ 10.1 µM) | 0.125 (≈ 0.315 µM) | 4 (≈ 10.1 µM) | 128 (≈ 323 µM) | 8 (≈ 20.2 µM) | 10.556 | 1.834 |
| CN1CCN(c2c(N)cc3c(=O)c(C(=O)O)cn(C4CC4)c3c2F)CC1 | 8 (≈ 22.2 µM) | 0.06 (≈ 0.166 µM) | 4 (≈ 11.1 µM) | 0.25 (≈ 0.694 µM) | 4 (≈ 11.1 µM) | 64 (≈ 178 µM) | 0.06 (≈ 0.166 µM) | 4 (≈ 11.1 µM) | 4 (≈ 11.1 µM) | 1 (≈ 2.77 µM) | 0.25 (≈ 0.694 µM) | 32 (≈ 88.8 µM) | 2 (≈ 5.55 µM) | 8 | 0.699 |
| CC1CN(c2cc3c(cc2N)c(=O)c(C(=O)O)cn3C2CC2)CCN1 (stereo not given) | 4 (≈ 11.7 µM) | 0.03 (≈ 0.0876 µM) | 4 (≈ 11.7 µM) | 0.25 (≈ 0.73 µM) | 16 (≈ 46.7 µM) | 32 (≈ 93.5 µM) | 0.03 (≈ 0.0876 µM) | 16 (≈ 46.7 µM) | 16 (≈ 46.7 µM) | 0.03 (≈ 0.0876 µM) | 0.25 (≈ 0.73 µM) | 32 (≈ 93.5 µM) | 2 (≈ 5.84 µM) | 10.556 | 0.451 |

Further lines, with some results ahead:

| MIC [1] [µg/mL] | MIC (Klebsiella pneumoniae) [µg/mL] | MIC [2] [µg/mL] | MIC (Shigella) [µg/mL] | MIC (Staphylococcus aureus [3]) [µg/mL] | MIC (Enterococcus faecalis) [µg/mL] | MIC (Escherichia coli [4]) [µg/mL] | MIC (Staphylococcus aureus [5]) [µg/mL] | MIC (Providencia stuartii) [µg/mL] | MIC (Escherichia coli [6]) [µg/mL] | MIC (Enterobacter cloacae) [µg/mL] | MIC (Proteus vulgaris) [µg/mL] | SMILES | MIC (Pseudomonas aeruginosa) [µg/mL] | Geometric mean (Bacteria) | Geometric mean [7] |
| --- | --- | --- | --- | --- | --- | --- | --- | --- | --- | --- | --- | --- | --- | --- | --- |
| > 128 | 1 (≈ 2.95 µM) | > 128 | > 128 | > 128 | > 128 | 1 (≈ 2.95 µM) | > 128 | > 128 | 1 (≈ 2.95 µM) | > 128 | > 128 | Cc1c(N2CC=CCC2)c(N)cc2c(=O)c(C(=O)O)cn(C3CC3)c12 | > 128 | 128 | 20.749 |
| 2 (≈ 5.4 µM) | 0.03 (≈ 0.081 µM) | 1 (≈ 2.7 µM) | 0.25 (≈ 0.675 µM) | 1 (≈ 2.7 µM) | 16 (≈ 43.2 µM) | 0.03 (≈ 0.081 µM) | 1 (≈ 2.7 µM) | 2 (≈ 5.4 µM) | 0.06 (≈ 0.162 µM) | 0.5 (≈ 1.35 µM) | 8 (≈ 21.6 µM) | Cc1c(N2CC(C)NC(C)C2)c(N)cc2c(=O)c(C(=O)O)cn(C3CC3)c12 (stereo not given) | 2 (≈ 5.4 µM) | 2 | 0.348 |
| 16 (≈ 48.9 µM) | 0.5 (≈ 1.53 µM) | 16 (≈ 48.9 µM) | 64 (≈ 195 µM) | 4 (≈ 12.2 µM) | 64 (≈ 195 µM) | 1 (≈ 3.05 µM) | 4 (≈ 12.2 µM) | 64 (≈ 195 µM) | 32 (≈ 97.7 µM) | 64 (≈ 195 µM) | > 128 | Cc1c(N2CCCC2)c(N)cc2c(=O)c(C(=O)O)cn(C3CC3)c12 | > 128 | 12.12 | 22.627 |

Source: ChEMBL document CHEMBL1129660, “Studies on 6-aminoquinolones: synthesis and antibacterial evaluation of 6-amino-8-methylquinolones” (J Med Chem, 1996)
